Legend:
Assay type in all cases: functional
PC-3 = test: Antiproliferative activity against human PC3 cells after 3 days by sulforhodamine B assay; details: PC-3, 72 h
KB = test: Antiproliferative activity against human KB cells after 3 days by sulforhodamine B assay; details: 72 h
How it was run: (§1)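 Cells grown in RPMI-1640 with 25 mM HEPES, 0.25% sodium bicarbonate, 10% FBS and 100 μg/mL kanamycin. Exposed to compound for 3 days, with at most 0.5% v/v DMSO. Attached cells fixed in cold 50% TCA, stained with 0.4% sulforhodamine B, and the bound dye solubilized. A562 read. GI50 is the concentration giving a 50% absorbance drop versus untreated cells.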

HCT-8 = test: Antiproliferative activity against human HCT8 cells after 3 days by sulforhodamine B assay; details: HCT-8, 72 h; how it was run: as §1
MCF7 = test: Antiproliferative activity against human MCF7 cells after 3 days by sulforhodamine B assay; details: MCF7, 72 h
HepG2 = test: Antiproliferative activity against human HepG2 cells after 3 days by sulforhodamine B assay; details: HepG2, 72 h
How it was run: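 Sulforhodamine B assay over 3 days in culture, with at most 0.5% v/v DMSO. Attached cells fixed in cold 50% TCA, stained with 0.4% SRB, and the dye solubilized. Absorbance read at 562 nm. GI50 is the concentration causing a 50% fall in absorbance relative to untreated cells.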

[1] = Antiproliferative activity against human KBVIN cells after 3 days by sulforhodamine B assay; details: 72 h; how it was run: as §1
A549 = test: Antiproliferative activity against human A549 cells after 3 days by sulforhodamine B assay; details: A549, 72 h; how it was run: as §1

SMILES | GI50 (PC-3) | GI50 (KB) | GI50 (HCT-8) | GI50 (MCF7) | GI50 (HepG2) | GI50 (A549) | GI50 [1]
CCC1=C(O)c2c(oc(-c3cn(C)c4ccccc34)cc2=O)C(CC)(CC)C1=O | 20.5 µM | 18.7 µM | 15.9 µM | 17.4 µM | 21.7 µM | 5.63 µM | 2.81 µM
CCC1=C(O)c2c(oc(-c3cnc4ccccc4c3)cc2=O)C(CC)(CC)C1=O | 12.8 µM | 15.4 µM | 12.8 µM | 19.3 µM | 14.9 µM | 12.8 µM | 14.9 µM
CCC1=C(OC)C(CC)(CC)c2oc(-c3cccc4ccccc34)cc(=O)c2C1=O | 14.7 µM | 11.2 µM | 11.7 µM | 20.9 µM | 20.7 µM | 16.7 µM | 9.7 µM
CCC1=C(O)c2c(oc(-c3c(C)ccc4ccccc34)cc2=O)C(CC)(CC)C1=O | 12.4 µM | 19.9 µM | 17.4 µM | 13.7 µM | 16.7 µM | 17.4 µM | 19.9 µM
CCC1=C(O)c2c(oc(-c3ccc4c(c3)OCO4)cc2=O)C(CC)(CC)C1=O | 5.24 µM | 18.3 µM | 13.1 µM | 11.3 µM | 11.8 µM | 26.2 µM | 17 µM
CCC1=C(O)c2c(oc(-c3cc4ccccc4c4ccccc34)cc2=O)C(CC)(CC)C1=O [6,8,8-TRIETHYL-2-(PHENANTHREN-9-YL) DESMOSDUMOTIN B] | 13.7 µM | 11.4 µM | 12.8 µM | 9.13 µM |  | 18.3 µM | 9.82 µM

Further lines, with some results ahead:

GI50 (PC-3) | GI50 (KB) | GI50 (HCT-8) | GI50 (MCF7) | GI50 (HepG2) | GI50 (A549) | SMILES | GI50 [1]
3.81 µM | 11.2 µM | 19 µM | 15.2 µM | 15.7 µM | 14 µM | CCC1=C(O)c2c(oc(-c3cc4ccccc4s3)cc2=O)C(CC)(CC)C1=O | 9.9 µM
28 µM | 4.5 µM | 15.6 µM |  | 17.7 µM | 9.79 µM | CCC1=C(O)c2c(oc(-c3coc4ccccc34)cc2=O)C(CC)(CC)C1=O | 2.09 µM
1.45 µM | 0.29 µM | 1.16 µM | 1.73 µM |  | 1.73 µM | CC1=C(O)c2c(oc(-c3cccc4ccccc34)cc2=O)C(C)(C)C1=O [2-(NAPHTHALEN-1-YL)DESMOSDUMOTIN B] | 0.58 µM
16.6 µM | 1.41 µM | 8.17 µM | 3.22 µM | 8.42 µM | 1.86 µM | CCC1=C(O)c2c(oc(-c3cccc4ccccc34)cc2=O)C(CC)(CC)C1=S | 2.7 µM
12.6 µM | 5.93 µM | 9.28 µM |  | 9.02 µM | 7.99 µM | CCC1=C(O)C2=C(OC(c3cccc4ccccc34)CC2=O)C(CC)(CC)C1=O (stereo not drawn) | 3.87 µM
24.1 µM | 7.38 µM | 13.3 µM | 14.1 µM | 24.1 µM | 5.95 µM | CCC1=C(O)c2c(oc(-c3cccc4ccccc34)cc2=S)C(CC)(CC)C1=S | 5.95 µM
10.8 µM | 9.13 µM | 7.68 µM | 11 µM | 14.5 µM | 4.77 µM | CCC1=C(OC)C(CC)(CC)c2oc(-c3cccc4ccccc34)c(Br)c(=O)c2C1=O | 9.96 µM
 | 0.004 µM | 0.036 µM |  |  | 0.007 µM | CC[C@]1(O)C[C@H]2CN(CCc3c([nH]c4ccccc34)[C@@](C(=O)OC)(c3cc4c(cc3OC)N(C=O)[C@H]3[C@@](O)(C(=O)OC)[C@H](OC(C)=O)[C@]5(CC)C=CCN6CC[C@]43[C@@H]65)C2)C1 [VINCRISTINE] | 9.09 µM
6.04 µM | 2.17 µM | 2.42 µM | 3.62 µM | 4.59 µM | 6.04 µM | CCC1=C(O)c2c(oc(-c3ccc4c5c(cccc35)CC4)cc2=O)C(CC)(CC)C1=O | 1.93 µM
